Key:
Spleen [1] = assay: AUC (0 to infinity) in F344 rat spleen at 5 mg/kg, iv administered as single bolus dose; assay type: ADME, organism-based; parameters: time infinity, dose 5 mg/kg, route intravenous; conditions: in vivo
How it was run: (§1)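 Male F344 rats, 10–11 weeks, 223.6–243.8 g, given one IV dose of [¹⁴C]anidulafungin, 5 mg/kg, over about 5 min. Tissues and blood sampled at 0.083–72 h (n = 3 rats per time). Parent drug measured by HPLC; LLOQ/ULOQ were 20/5,120 ng/ml for plasma and 220/56,320 ng/g for tissue. Noncompartmental parameters taken from the composite mean profile.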

Kidney [2] = assay: AUC (0 to infinity) in F344 rat kidney assessed as total compound-derived radioactivity per gram of tissue at 5 mg/kg, iv administered as single bolus dose […]; assay type: ADME, organism-based; parameters: time infinity, dose 5 mg/kg, route intravenous; conditions: in vivo
How it was run: (§2)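 Same F344 study: single 5 mg/kg IV [¹⁴C]anidulafungin given over about 5 min. Total drug-derived radioactivity (parent plus metabolites) counted by liquid scintillation, in […]. Noncompartmental analysis of the composite mean profile.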

Cerebrospinal fluid = assay: AUC (0 to infinity) in F344 rat cerebrospinal fluid assessed as total compound-derived radioactivity per gram of tissue at 5 mg/kg, iv administered as single bolus dose […]; assay type: ADME, organism-based; parameters: time infinity, dose 5 mg/kg, route intravenous; conditions: in vivo; how it was run: as §2
[3] = Cmax in F344 rat muscle at 5 mg/kg, iv administered as single bolus dose after 30 min by HPLC method; assay type: ADME, organism-based, Muscle tissue; parameters: dose 5 mg/kg, route intravenous; how it was run: as §1
Kidney [4] = assay: Drug level in Long Evans rat kidney assessed as low disposition of radioactivity per gram of tissue at 5 mg/kg, iv administered as single bolus dose measured 12 hrs postdose by autoradiography; assay type: ADME, organism-based; parameters: dose 5 mg/kg, route intravenous; conditions: in vivo
How it was run: (§3)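 Male pigmented Long Evans (HsdBlu:LE) rats, 7.5 weeks old, 202 to 217 g, single iv [¹⁴C]anidulafungin; one rat per sampling time. Euthanized by isoflurane and cardiac-puncture exsanguination. Sagittal whole-body sections quantified by phosphorimaging autoradiography, single samples corrected for section thickness across multiple sections per tissue. Concentrations (μg eq/g drug-derived radioactivity) interpolated from least-squares standard curves per scan.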

Lung [5] = assay: Drug level in Long Evans rat lung assessed as radioactivity per gram of tissue at 5 mg/kg, iv administered as single bolus dose measured 12 hrs postdose by autoradiography; assay type: ADME, organism-based; parameters: dose 5 mg/kg, route intravenous; conditions: in vivo; how it was run: as §3
Zone of skin [6] = assay: Drug level in Long Evans rat skin assessed as radioactivity per gram of tissue at 5 mg/kg, iv administered as single bolus dose measured 168 hrs postdose by autoradiography; assay type: ADME, organism-based; parameters: dose 5 mg/kg, route intravenous; conditions: in vivo
How it was run: (§4)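 Male pigmented Long Evans (HsdBlu:LE) rats, 7.5 weeks old and 202 to 217 g, got a single iv dose of [14C]anidulafungin at 5 mg/kg. One rat per time point (0.5, 6, 12, 24, 72, 168 h) was euthanised by isoflurane and cardiac-puncture exsanguination. Sagittal whole-body sections were quantified by phosphorimaging. Samples were thickness-corrected, and concentrations (μg eq/g) were interpolated from least-squares standard curves.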

Kidney [7] = assay: Drug level in Long Evans rat kidney assessed as high disposition of radioactivity per gram of tissue at 5 mg/kg, iv administered as single bolus dose measured 12 hrs postdose by autoradiography; assay type: ADME, organism-based; parameters: dose 5 mg/kg, route intravenous; conditions: in vivo; how it was run: as §3
Kidney [8] = assay: Drug level in Long Evans rat kidney assessed as high disposition of radioactivity per gram of tissue at 5 mg/kg, iv administered as single bolus dose measured 24 hrs postdose by autoradiography; assay type: ADME, organism-based; parameters: dose 5 mg/kg, route intravenous; conditions: in vivo; how it was run: as §3
Liver [9] = assay: AUC (0 to 24 hrs) in F344 rat liver at 5 mg/kg, iv administered as single bolus dose; assay type: ADME, organism-based; parameters: time < 24 hr, dose 5 mg/kg, route intravenous; conditions: in vivo; how it was run: as §1
[10] = Drug level in Long Evans rat eye assessed as radioactivity per gram of tissue at 5 mg/kg, iv administered as single bolus dose measured 168 hrs postdose by autoradiography; assay type: ADME, organism-based; parameters: dose 5 mg/kg, route intravenous; conditions: in vivo; how it was run: as §3
Kidney [11] = assay: Drug level in Long Evans rat kidney assessed as high disposition of radioactivity per gram of tissue at 5 mg/kg, iv administered as single bolus dose measured 6 hrs postdose by autoradiography; assay type: ADME, organism-based; parameters: dose 5 mg/kg, route intravenous; conditions: in vivo; how it was run: as §3
Spleen [12] = assay: Drug level in Long Evans rat spleen assessed as radioactivity per gram of tissue at 5 mg/kg, iv administered as single bolus dose measured 168 hrs postdose by autoradiography; assay type: ADME, organism-based; parameters: dose 5 mg/kg, route intravenous; conditions: in vivo; how it was run: as §4
Lung [13] = assay: Drug level in Long Evans rat lung assessed as radioactivity per gram of tissue at 5 mg/kg, iv administered as single bolus dose measured 24 hrs postdose by autoradiography; assay type: ADME, organism-based; parameters: dose 5 mg/kg, route intravenous; conditions: in vivo; how it was run: as §3
Muscle tissue [14] = assay: AUC (0 to infinity) in F344 rat muscle at 5 mg/kg, iv administered as single bolus dose; assay type: ADME, organism-based; parameters: dose 5 mg/kg, route intravenous, time infinity; conditions: in vivo; how it was run: as §1
Spleen [15] = assay: Drug level in Long Evans rat spleen assessed as radioactivity per gram of tissue at 5 mg/kg, iv administered as single bolus dose measured 6 hrs postdose by autoradiography; assay type: ADME, organism-based; parameters: dose 5 mg/kg, route intravenous; conditions: in vivo; how it was run: as §4
[16] = Tmax in F344 rat plasma at 5 mg/kg, iv administered as single bolus dose by HPLC method; assay type: ADME, organism-based; parameters: dose 5 mg/kg, route intravenous
How it was run: (§5)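 F344 males, 10 to 11 weeks old and 223.6 to 243.8 g, got a single 5 mg/kg iv dose of [14C]anidulafungin over about 5 min. Plasma and tissues were collected predose and at 0.083 to 72 h, n = 3 per time point. Parent drug was quantified by HPLC-UV, with LLOQ/ULOQ of 20/5,120 ng/ml in plasma and 220/56,320 ng/g in tissue. Noncompartmental parameters came from a composite mean concentration-time profile.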

Lung [17] = assay: Drug level in Long Evans rat lung assessed as radioactivity per gram of tissue at 5 mg/kg, iv administered as single bolus dose measured 168 hrs postdose by autoradiography; assay type: ADME, organism-based; parameters: dose 5 mg/kg, route intravenous; conditions: in vivo; how it was run: as §3
Kidney [18] = assay: Drug level in Long Evans rat kidney assessed as low disposition of radioactivity per gram of tissue at 5 mg/kg, iv administered as single bolus dose measured 6 hrs postdose by autoradiography; assay type: ADME, organism-based; parameters: dose 5 mg/kg, route intravenous; conditions: in vivo; how it was run: as §3
Kidney [19] = assay: AUC (0 to 24 hrs) in F344 rat kidney at 5 mg/kg, iv administered as single bolus dose; assay type: ADME, organism-based; parameters: time < 24 hr, dose 5 mg/kg, route intravenous; conditions: in vivo; how it was run: as §1
Liver [20] = assay: AUC (0 to 24 hrs) in F344 rat liver assessed as total compound-derived radioactivity per gram of tissue at 5 mg/kg, iv administered as single bolus dose […]; assay type: ADME, organism-based; parameters: time < 24 hr, dose 5 mg/kg, route intravenous; conditions: in vivo; how it was run: as §2
Rattus norvegicus = assay: Volume of distribution in F344 rat assessed as total compound-derived radioactivity at 5 mg/kg, iv administered as single bolus dose; assay type: ADME, organism-based; parameters: dose 5 mg/kg, route intravenous; conditions: in vivo
How it was run: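 Male F344 rats, 10 to 11 weeks old and 223.6 to 243.8 g, got one iv dose of [14C]anidulafungin at 5 mg/kg over about 5 min. Blood, CSF, kidney, liver, lung, quadriceps, spleen and skin were sampled predose and at 0.083 to 72 h, 3 rats per time. Total radioactivity (parent plus metabolites) was measured by liquid scintillation counting. Parameters were noncompartmental, from a composite mean profile.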

Muscle tissue [21] = assay: AUC (0 to 24 hrs) in F344 rat muscle at 5 mg/kg, iv administered as single bolus dose; assay type: ADME, organism-based; parameters: time < 24 hr, dose 5 mg/kg, route intravenous; conditions: in vivo; how it was run: as §1
Liver [22] = assay: AUC (0 to infinity) in F344 rat liver assessed as total compound-derived radioactivity per gram of tissue at 5 mg/kg, iv administered as single bolus dose […]; assay type: ADME, organism-based; parameters: time infinity, dose 5 mg/kg, route intravenous; conditions: in vivo; how it was run: as §2
[23] = Tmax in F344 rat spleen at 5 mg/kg, iv administered as single bolus dose by HPLC method; assay type: ADME, organism-based; parameters: dose 5 mg/kg, route intravenous; how it was run: as §5
Zone of skin [24] = assay: AUC (0 to infinity) in F344 rat skin assessed as total compound-derived radioactivity per gram of tissue at 5 mg/kg, iv administered as single bolus dose […]; assay type: ADME, organism-based; parameters: time infinity, dose 5 mg/kg, route intravenous; conditions: in vivo; how it was run: as §2
Liver [25] = assay: Drug level in Long Evans rat liver assessed as low disposition of radioactivity per gram of tissue at 5 mg/kg, iv administered as single bolus dose measured 6 hrs postdose by autoradiography; assay type: ADME, organism-based; parameters: dose 5 mg/kg, route intravenous; conditions: in vivo; how it was run: as §3

Molecule `CCCCCOc1ccc(-c2ccc(-c3ccc([14C](=O)N[C@H]4C[C@@H](O)[C@@H](O)NC(=O)[C@@H]5[C@@H](O)[C@@H](C)CN5C(=O)[C@H]([C@@H](C)O)NC(=O)[C@H]([C@H](O)[C@@H](O)c5ccc(O)cc5)NC(=O)[C@@H]5C[C@@H](O)CN5C(=O)[C@H]([C@@H](C)O)NC4=O)cc3)cc2)cc1` [14C-ANIDULAFUNGIN] has an AUC (Spleen [1]) of 567.95 µg·h/g, an AUC (Kidney [2]) of 1437.94 ugequiv.hr/g and an AUC (Cerebrospinal fluid) of 0.95 ugequiv.hr/g. For the same molecule, the Cmax [3] was 3840 ng/g, the Drug uptake (Kidney [4]) was 7.54 ugequiv and the Drug uptake (Lung [5]) was 5.64 ugequiv. The Drug uptake (Zone of skin [6]) was 2.48 ugequiv, the Drug uptake (Kidney [7]) was 14.1 ugequiv and the Drug uptake (Kidney [8]) was 12.57 ugequiv. For the same molecule, the AUC (Liver [9]) was 586.44 µg·h/g, the Drug uptake [10] was 0.6 ugequiv and the Drug uptake (Kidney [11]) was 20.66 ugequiv. For the same molecule, the Drug uptake (Spleen [12]) was 1.53 ugequiv, the Drug uptake (Lung [13]) was 8.05 ugequiv and the AUC (Muscle tissue [14]) was 57.35 µg·h/g. It also gave a Drug uptake (Spleen [15]) of 22.15 ugequiv, a Tmax [16] of 4.98 min and a Drug uptake (Lung [17]) of 0.96 ugequiv. The Drug uptake (Kidney [18]) was 8.45 ugequiv, the AUC (Kidney [19]) was 517.32 µg·h/g and the AUC (Liver [20]) was 1346.94 ugequiv.hr/g. The Vd (Rattus norvegicus) was 0.2 L/kg, the AUC (Muscle tissue [21]) was 54.33 µg·h/g and the AUC (Liver [22]) was 2656.38 ugequiv.hr/g. The Tmax [23] was 30 min, the AUC (Zone of skin [24]) was 326.92 ugequiv.hr/g and the Drug uptake (Liver [25]) was 17.68 ugequiv.
